Measurements from ChEMBL document CHEMBL1124311, “Synthesis and antiallergy activity of 4-(diarylhydroxymethyl)-1-[3-(aryloxy)propyl]piperidines and structurally related compounds” (J Med Chem, 1989).
Calls of active or inactive are those of the source. No cut-off for these calls is given here.

Key:
Rattus norvegicus [1] = assay: Oral antiallergy activity in the passive foot anaphylaxis (PFA) model of rat, at a dose of 10 (mg/kg); Activity equal to positive control group; assay type: functional, organism-based
Rattus norvegicus [2] = assay: Oral antiallergy activity in the passive foot anaphylaxis (PFA) model of rat, at a dose of 3.16 (mg/kg); not significantly different from negative control group; assay type: functional, organism-based
Rattus norvegicus [3] = assay: Oral antiallergy activity in the passive foot anaphylaxis (PFA) model of rat, at a dose of 1.0 (mg/kg); not significantly different from negative control group; assay type: functional, organism-based
Rattus norvegicus [4] = assay: Oral antiallergy activity in the passive foot anaphylaxis (PFA) model of rat, at a dose of 10 (mg/kg); Activity greater than positive control group; assay type: functional, organism-based
Rattus norvegicus [5] = assay: Oral antiallergy activity in the passive foot anaphylaxis (PFA) model of rat, at a dose of 3.16 (mg/kg); Activity equal to positive control group; assay type: functional, organism-based
Rattus norvegicus [6] = assay: Oral antiallergy activity in the passive foot anaphylaxis (PFA) model of rat, at a dose of 3.16 (mg/kg); Activity between positive and negative control groups; assay type: functional, organism-based
Rattus norvegicus [7] = assay: Oral antiallergy activity in the passive foot anaphylaxis (PFA) model of rat, at a dose of 1.0 (mg/kg); Activity between positive and negative control groups; assay type: functional, organism-based
Rattus norvegicus [8] = assay: Oral antiallergy activity in the passive foot anaphylaxis (PFA) model of rat, at a dose of 10 (mg/kg); Activity between positive and negative control groups; assay type: functional, organism-based
Rattus norvegicus [9] = assay: Oral antiallergy activity in the passive foot anaphylaxis (PFA) model of rat, at a dose of 0.5 (mg/kg); Activity between positive and negative control groups; assay type: functional, organism-based
Rattus norvegicus [10] = assay: Oral antiallergy activity in the passive foot anaphylaxis (PFA) model of rat, at a dose of 1.0 (mg/kg); assay type: functional, organism-based
Cavia porcellus [11] = species on record: Cavia porcellus; assay: Oral antiallergy activity in the guinea pig anaphylaxis (GPA) model, at a pretreatment time of 1 h; assay type: functional; settings: read-out: PD50
Summary of the method: (§1)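 Fasted, sensitized Dunkin-Hartley guinea pigs, randomized into control (N = 8) and test (N = 4) groups, dosed by gavage at 10 mL/kg in 0.5% Tween 80 in water; theophylline 100 mg/kg po as reference. At the stated pretreatment time, each animal was exposed to aerosolized 1% (w/v) egg albumin at 10 L air/min for up to 5 min. Protection meant no collapse within 5 min. PD50 was calculated by Litchfield–Wilcoxon.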

Cavia porcellus [12] = species on record: Cavia porcellus; assay: Oral antiallergy activity in the guinea pig anaphylaxis (GPA) model, at a pretreatment time of 24 h; assay type: functional; settings: read-out: PD50; summary of the method: as §1
Histamine H1 receptor = Histamine H1 receptor (Cavia porcellus, UniProt P31389); assay: Inhibitory activity against Tritiated [3H]- mepyramine binding to histamine H1 receptor in guinea pig cerebral cortex; assay type: tissue-based
Summary of the method: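 Guinea pig (Dunkin-Hartley) cerebral cortex homogenized in cold 50 mM Na-K phosphate pH 7.5, centrifuged at 48000g three times, resuspended 30 mL buffer/g tissue. Six concentrations (1e-5 to 1e-10 M) run in triplicate. IC50 derived by regression of logit % control binding vs log concentration.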

Rattus norvegicus [13] = assay: Oral antiallergy activity in the passive foot anaphylaxis (PFA) model of rat, at a dose of 0.5 (mg/kg); not significantly different from negative control group; assay type: functional, organism-based
Rattus norvegicus [14] = assay: Oral antiallergy activity in the passive foot anaphylaxis (PFA) model of rat, at a dose of 3.16 (mg/kg); Activity greater than positive control group; assay type: functional, organism-based
Cavia porcellus [15] = species on record: Cavia porcellus; assay: Oral antiallergy activity in the guinea pig anaphylaxis (GPA) model of, at a pretreatment time of 5 h; assay type: functional; settings: read-out: PD50; summary of the method: as §1

Sequence of Histamine H1 receptor (P31389 whole entry): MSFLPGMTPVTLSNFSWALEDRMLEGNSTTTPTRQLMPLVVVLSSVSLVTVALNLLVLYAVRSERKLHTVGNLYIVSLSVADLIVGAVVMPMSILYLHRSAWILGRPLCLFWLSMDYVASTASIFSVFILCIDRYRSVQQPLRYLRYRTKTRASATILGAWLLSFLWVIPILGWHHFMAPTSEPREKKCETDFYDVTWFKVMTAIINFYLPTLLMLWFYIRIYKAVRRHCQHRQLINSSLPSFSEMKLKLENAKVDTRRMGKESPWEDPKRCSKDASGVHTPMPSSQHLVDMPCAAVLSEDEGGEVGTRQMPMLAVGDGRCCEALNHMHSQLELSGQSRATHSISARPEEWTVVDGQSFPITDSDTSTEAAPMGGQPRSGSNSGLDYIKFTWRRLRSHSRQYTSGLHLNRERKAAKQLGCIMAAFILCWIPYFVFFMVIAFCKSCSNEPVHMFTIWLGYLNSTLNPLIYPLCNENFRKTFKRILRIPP

COc1ccc(OCCCN2CCC(C(O)(c3ccc(F)cc3)c3ccc(F)cc3)CC2)cc1 was tested, and the PFA (Rattus norvegicus [1]) was “Activity equal to positive control group” and the PFA (Rattus norvegicus [2]) was “Activity equal to positive control group”.

CS(=O)(=O)c1ccc(OCCCN2CCC(C(O)(c3ccc(F)cc3)c3ccc(F)cc3)CC2)cc1 was tested, and the PFA (Rattus norvegicus [1]) was “Activity equal to positive control group” and the PFA (Rattus norvegicus [2]) was “Activity equal to positive control group”.

With CCC(=O)c1ccc(OCCCN2CCC(C(O)(c3ccc(F)cc3)c3ccc(F)cc3)CC2)cc1 the PFA (Rattus norvegicus [3]) was “Activity equal to positive control group”, the PFA (Rattus norvegicus [4]) was “Activity equal to positive control group” and the PFA (Rattus norvegicus [5]) was “Activity equal to positive control group”.

With CCOC(=O)Nc1ccc(OCCCN2CCC(C(O)(c3ccc(F)cc3)c3ccc(F)cc3)CC2)cc1 the PFA (Rattus norvegicus [3]) was “Activity equal to positive control group”, the PFA (Rattus norvegicus [4]) was “Activity equal to positive control group” and the PFA (Rattus norvegicus [5]) was “Activity equal to positive control group”.

O=C(O)Cc1ccc(OCCCN2CCC(C(O)(c3ccc(F)cc3)c3ccc(F)cc3)CC2)cc1 was tested, and the PFA (Rattus norvegicus [3]) was “Activity between positive and negative control groups”, the PFA (Rattus norvegicus [1]) was “Activity between positive and negative control groups” and the PFA (Rattus norvegicus [6]) was “Activity between positive and negative control groups”.

CNC(=O)Nc1ccc(OCCCN2CCC(C(O)(c3ccc(F)cc3)c3ccc(F)cc3)CC2)cc1 was tested, and the PFA (Rattus norvegicus [1]) was “Activity equal to positive control group” and the PFA (Rattus norvegicus [2]) was “Activity equal to positive control group”.

With COc1cc(C(C)=O)ccc1OCCCN1CCC(C(O)(c2ccccc2)c2ccc(F)cc2)CC1 (centres undefined) the PFA (Rattus norvegicus [5]) was “Activity equal to positive control group”.

In the case of COc1ccccc1OCCCN1CCC(C(O)(c2ccc(F)cc2)c2ccc(F)cc2)CC1, the PFA (Rattus norvegicus [7]) is reported as “Activity between positive and negative control groups” and the PFA (Rattus norvegicus [6]) is reported as “Activity between positive and negative control groups”.

COc1cc(C(C)=O)ccc1OCCCCN1CCC(C(O)(c2ccc(F)cc2)c2ccc(F)cc2)CC1 was tested, and the PFA (Rattus norvegicus [5]) was “Activity equal to positive control group”.

In the case of Cc1cccc(OCCCN2CCC(C(O)(c3ccc(F)cc3)c3ccc(F)cc3)CC2)c1, the PFA (Rattus norvegicus [3]) is reported as “Activity between positive and negative control groups”, the PFA (Rattus norvegicus [8]) is reported as “Activity between positive and negative control groups” and the PFA (Rattus norvegicus [6]) is reported as “Activity between positive and negative control groups”.

In the case of COc1cc(C(C)=O)ccc1OCCCN1CCC(=C(c2ccccc2)c2ccccc2)CC1, the PFA (Rattus norvegicus [5]) is reported as “Activity equal to positive control group”.

O=C(O)c1ccc(OCCCN2CCC(C(O)(c3ccc(F)cc3)c3ccc(F)cc3)CC2)cc1 was tested, and the PFA (Rattus norvegicus [9]) was “Activity between positive and negative control groups”, the PFA (Rattus norvegicus [6]) was “Activity between positive and negative control groups” and the PFA (Rattus norvegicus [10]) was “Activity between positive and negative control groups”.

With CC(=O)Cc1ccc(OCCCN2CCC(C(O)(c3ccc(F)cc3)c3ccc(F)cc3)CC2)cc1 the PFA (Rattus norvegicus [4]) was “Activity greater than positive control group” and the PFA (Rattus norvegicus [2]) was “Activity greater than positive control group”.

In the case of COC(=O)c1ccc(OCCCN2CCC(C(O)(c3ccc(F)cc3)c3ccc(F)cc3)CC2)cc1, the ED50 (Cavia porcellus [11]) is reported as 0.72 mg/kg, the ED50 (Cavia porcellus [12]) is reported as 2.04 mg/kg and the IC50 (Histamine H1 receptor) is reported as 63 nM. The PFA (Rattus norvegicus [7]) was “Weak activity”, the PFA (Rattus norvegicus [13]) was “inactive” and the PFA (Rattus norvegicus [14]) was “Active”. It also gave an ED50 (Cavia porcellus [15]) of 0.32 mg/kg.

With NC(=O)c1ccc(OCCCN2CCC(C(O)(c3ccc(F)cc3)c3ccc(F)cc3)CC2)cc1 the PFA (Rattus norvegicus [7]) was “Activity between positive and negative control groups”, the PFA (Rattus norvegicus [4]) was “Activity between positive and negative control groups” and the PFA (Rattus norvegicus [13]) was “Activity between positive and negative control groups”. The PFA (Rattus norvegicus [6]) was “Activity between positive and negative control groups”.

COc1cc(C(C)=O)ccc1OCCCN1CCC(C(O)(c2ccc(F)cc2)c2ccc(F)cc2)CC1 showed an ED50 (Cavia porcellus [11]) of 1.78 mg/kg, an ED50 (Cavia porcellus [12]) of 0.78 mg/kg and an IC50 (Histamine H1 receptor) of 8 nM. The PFA (Rattus norvegicus [3]) was “inactive”, the PFA (Rattus norvegicus [4]) was “Active” and the PFA (Rattus norvegicus [5]) was “Active”. It also gave an ED50 (Cavia porcellus [15]) of 0.18 mg/kg.

In the case of CC(=O)c1ccc(OCCCN2CCC(C(O)(c3ccc(F)cc3)c3ccc(F)cc3)CC2)cc1, the PFA (Rattus norvegicus [3]) is reported as “Activity equal to positive control group”, the PFA (Rattus norvegicus [4]) is reported as “Activity equal to positive control group” and the PFA (Rattus norvegicus [5]) is reported as “Activity equal to positive control group”.

With CSc1ccc(OCCCN2CCC(C(O)(c3ccc(F)cc3)c3ccc(F)cc3)CC2)cc1 the PFA (Rattus norvegicus [1]) was “Activity equal to positive control group” and the PFA (Rattus norvegicus [2]) was “Activity equal to positive control group”.

For CCOC(=O)c1ccccc1OCCCN1CCC(C(O)(c2ccc(F)cc2)c2ccc(F)cc2)CC1, the PFA (Rattus norvegicus [3]) was “Activity between positive and negative control groups”, the PFA (Rattus norvegicus [8]) was “Activity between positive and negative control groups” and the PFA (Rattus norvegicus [6]) was “Activity between positive and negative control groups”.

In the case of OC(c1ccc(F)cc1)(c1ccc(F)cc1)C1CCN(CCCOc2ccccc2)CC1, the PFA (Rattus norvegicus [5]) is reported as “Activity equal to positive control group”.

Molecule COc1cc(C(C)=O)ccc1OCCCN1CCC(C(O)(c2ccccc2)c2ccccc2)CC1 has an ED50 (Cavia porcellus [11]) of 0.57 mg/kg, an ED50 (Cavia porcellus [12]) of 1.4 mg/kg and an IC50 (Histamine H1 receptor) of 42 nM. The PFA (Rattus norvegicus [3]) was “inactive”, the PFA (Rattus norvegicus [4]) was “Active” and the PFA (Rattus norvegicus [5]) was “Active”. For the same molecule, the ED50 (Cavia porcellus [15]) was 0.35 mg/kg.

In the case of CCNCCc1ccc(CN(CC)c2cc(OC)ccc2[C@@H]2CCc3cc(O)ccc3C2)cc1, the PFA (Rattus norvegicus [3]) is reported as “Activity between positive and negative control groups” and the PFA (Rattus norvegicus [6]) is reported as “Activity between positive and negative control groups”.

CC(=O)Nc1ccc(OCCCN2CCC(C(O)(c3ccc(F)cc3)c3ccc(F)cc3)CC2)cc1 was tested, and the PFA (Rattus norvegicus [3]) was “Activity equal to positive control group”, the PFA (Rattus norvegicus [4]) was “Activity equal to positive control group” and the PFA (Rattus norvegicus [5]) was “Activity equal to positive control group”.

For O=C(O)CCc1ccc(OCCCN2CCC(C(O)(c3ccc(F)cc3)c3ccc(F)cc3)CC2)cc1, the PFA (Rattus norvegicus [7]) was “Activity between positive and negative control groups”, the PFA (Rattus norvegicus [4]) was “Activity between positive and negative control groups” and the PFA (Rattus norvegicus [13]) was “Activity between positive and negative control groups”. The PFA (Rattus norvegicus [5]) was “Activity between positive and negative control groups”.

For CCc1ccc(OCCCN2CCC(C(O)(c3ccc(F)cc3)c3ccc(F)cc3)CC2)cc1, the PFA (Rattus norvegicus [3]) was “Activity between positive and negative control groups”, the PFA (Rattus norvegicus [1]) was “Activity between positive and negative control groups” and the PFA (Rattus norvegicus [6]) was “Activity between positive and negative control groups”.

In the case of CN(C)C(=O)c1ccc(OCCCN2CCC(C(O)(c3ccc(F)cc3)c3ccc(F)cc3)CC2)cc1, the PFA (Rattus norvegicus [3]) is reported as “Activity between positive and negative control groups”, the PFA (Rattus norvegicus [4]) is reported as “Activity between positive and negative control groups” and the PFA (Rattus norvegicus [6]) is reported as “Activity between positive and negative control groups”.

Work on CCOC(=O)c1ccc(OCCCN2CCC(C(O)(c3ccc(F)cc3)c3ccc(F)cc3)CC2)cc1.Cl yielded an ED50 (Cavia porcellus [11]) of 1 mg/kg, an ED50 (Cavia porcellus [12]) of 0.37 mg/kg and an IC50 (Histamine H1 receptor) of 956 nM. For the same molecule, the PFA (Rattus norvegicus [7]) was “Weak activity”, the PFA (Rattus norvegicus [9]) was “Weak activity” and the PFA (Rattus norvegicus [14]) was “Active”. The ED50 (Cavia porcellus [15]) was 0.44 mg/kg.

For CC(C)C(=O)c1ccc(OCCCN2CCC(C(O)(c3ccc(F)cc3)c3ccc(F)cc3)CC2)cc1, the PFA (Rattus norvegicus [4]) was “Activity greater than positive control group” and the PFA (Rattus norvegicus [2]) was “Activity greater than positive control group”.

CC(C)Oc1ccccc1OCCCN1CCC(C(O)(c2ccc(F)cc2)c2ccc(F)cc2)CC1 was tested, and the PFA (Rattus norvegicus [7]) was “Activity between positive and negative control groups” and the PFA (Rattus norvegicus [6]) was “Activity between positive and negative control groups”.

Oc1ccccc1OCCCN1CCC(C(O)(c2ccc(F)cc2)c2ccc(F)cc2)CC1 was tested, and the PFA (Rattus norvegicus [1]) was “Activity equal to positive control group” and the PFA (Rattus norvegicus [2]) was “Activity equal to positive control group”.

For COC(=O)CCc1ccc(OCCCN2CCC(C(O)(c3ccc(F)cc3)c3ccc(F)cc3)CC2)cc1, the PFA (Rattus norvegicus [7]) was “Activity between positive and negative control groups”, the PFA (Rattus norvegicus [4]) was “Activity between positive and negative control groups” and the PFA (Rattus norvegicus [13]) was “Activity between positive and negative control groups”. For the same molecule, the PFA (Rattus norvegicus [6]) was “Activity between positive and negative control groups”.

CC(C)(C)C(=O)c1ccc(OCCCN2CCC(C(O)(c3ccc(F)cc3)c3ccc(F)cc3)CC2)cc1 was tested, and the PFA (Rattus norvegicus [1]) was “Activity equal to positive control group” and the PFA (Rattus norvegicus [2]) was “Activity equal to positive control group”.

In the case of Nc1ccc(OCCCN2CCC(C(O)(c3ccc(F)cc3)c3ccc(F)cc3)CC2)cc1, the PFA (Rattus norvegicus [3]) is reported as “Activity between positive and negative control groups”, the PFA (Rattus norvegicus [4]) is reported as “Activity between positive and negative control groups” and the PFA (Rattus norvegicus [6]) is reported as “Activity between positive and negative control groups”.
